Experimental data gathered from unrelated publications.
Lines come from different studies, so protocols differ.
MPO: Myeloperoxidase (MPO, Homo sapiens, UniProt P05164)
CES2: Cocaine esterase (CES2, Homo sapiens, UniProt O00748)
UDP-N-acetylglucosamine--dolichyl-phosphate N-acetylglucosaminephosphotransferase: UDP-N-acetylglucosamine--dolichyl-phosphate N-acetylglucosaminephosphotransferase (Homo sapiens, UniProt Q9H3H5)
CHRM5: Muscarinic acetylcholine receptor M5 (CHRM5, Homo sapiens, UniProt P08912)

SMILES	target	effect on	mode	method	setting	IC50 [µM]
NC/C(=C\F)COc1cccc(Cn2c(=S)[nH]c(=O)c3[nH]cnc32)c1	MPO	enzyme activity	inhibitor	fluorescence	–	0.017
O=C(c1ccc(F)c(F)c1Nc1ccc(I)cc1F)N1CC(O)([C@@H]2CCCCN2)C1	CES2	enzyme activity	inhibitor	fluorescence	with preincubation	> 100
CC(C)OCCn1c(=S)[nH]c(=O)c2[nH]ccc21	MPO	enzyme activity	inhibitor	fluorescence	–	0.038
NCC(=O)O	ltaA (Aeromonas jandaei, UniProt O07051)	enzyme activity	inhibitor	–	–	990
CO[C@H]1[C@H](O[C@H]([C@H]2O[C@@H](n3ccc(=O)[nH]c3=O)[C@H](O)[C@@H]2O)[C@H](NCCCNC(=O)[C@@H](NC(=O)[C@@H](NC(=O)N[C@H](C(=O)O)C(C)C)[C@@H]2CCN=C(N)N2)[C@@H](O)C(C)C)C(=O)O)O[C@H](CN)[C@H]1O	UDP-N-acetylglucosamine--dolichyl-phosphate N-acetylglucosaminephosphotransferase	enzyme activity	inhibitor	–	–	> 50
COc1cc2c(cc1OC)C(=O)/C(=C/c1ccc(C)cc1F)C2	CES2	enzyme activity	inhibitor	fluorescence	with preincubation	> 100
Cn1cc(C2=C(c3cn(CCCSC(=N)N)c4ccccc34)C(=O)NC2=O)c2ccccc21	Serine/threonine-protein kinase 10 (STK10, Homo sapiens, UniProt O94804)	enzyme activity	inhibitor	–	–	0.118
CC[N+](CC)(CC)Cc1ccccc1.CC[N+](CC)(CC)Cc1ccccc1.[Br][Co-2]([Br])([Br])[Br]	MPO	enzyme activity	inhibitor	absorbance	–	8.53
CCc1cc2c(cc1N1CCC(N3CCOCC3)CC1)C(C)(C)c1[nH]c3cc(C#N)ccc3c1C2=O	CES2	enzyme activity	inhibitor	fluorescence	with preincubation	> 100
O=C(CCNC(=O)CNC(=O)CC(c1ccccc1)(c1ccccc1)c1ccccc1)NC[C@@H]1CCCN(Cc2cccnc2F)C1	CHRM5	ligand displacement	–	radioligand	cell membranes	> 30
Cc1nn(-c2nc3ccccc3[nH]2)c(O)c1C(c1ccccn1)c1c(C)nn(-c2nc3ccccc3[nH]2)c1O	Cyclic GMP-AMP synthase (CGAS, Homo sapiens, UniProt Q8N884)	enzyme activity	inhibitor	–	–	> 40
O=C(CCNC(=O)CNC(=O)CC(c1ccccc1)(c1ccccc1)c1ccccc1)NCC1CCN(Cc2ccc(F)cc2)CC1	CHRM5	ligand displacement	–	radioligand	cell membranes	35.2
O=C(O[C@@H]1[C@@H](O)[C@H](Oc2cc(O)c3c(c2)O[C@H](c2ccccc2)CC3=O)O[C@@H]2COC(=O)c3cc(O)c(O)c(O)c3-c3c(cc(O)c(O)c3O)C(=O)O[C@@H]12)c1cc(O)c(O)c(O)c1	Protein disulfide-isomerase A6 (PDIA6, Homo sapiens, UniProt Q15084)	enzyme activity	inhibitor	fluorescence	–	1.5
CO[C@H]1[C@H](O[C@H]([C@H]2O[C@@H](n3ccc(=O)[nH]c3=O)[C@H](O)[C@@H]2O)[C@H](NCCCNC(=O)[C@@H](NC(=O)[C@@H](NC(=O)N[C@H](C(=O)O)C(C)C)[C@@H]2CCN=C(N)N2)[C@@H](OC(=O)CCCCCCCCCCCCN(O)C(=N)N)C(C)C)C(=O)O)O[C@H](CN)[C@H]1O	UDP-N-acetylglucosamine--dolichyl-phosphate N-acetylglucosaminephosphotransferase	enzyme activity	inhibitor	–	–	0.18
COc1cc2c(cc1OC)C(=O)/C(=C/c1cc3ccccc3c3ccccc13)C2	CES2	enzyme activity	inhibitor	fluorescence	with preincubation	2.98
